# Test results from ChEMBL document CHEMBL1126084, “2-Acetylpyridine thiocarbonohydrazones. Potent inactivators of herpes simplex virus ribonucleotide reductase” (J Med Chem, 1992).
# Tested on: Human alphaherpesvirus 1
# Test: Inhibition of HSV-1 ribonucleotide reductase
# Design: concentration or dose not given beside the values
# Conditions: concentration not given here
# Method in brief: (§1)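 Partially purified HSV-1 ribonucleotide reductase, assayed by reduction of purified [14C]CDP in 200 mM Hepes Na+ pH 7.7, 10 mM dithiothreitol, 2 μM CDP (500 Ci/mol, 3–4 × Km), with and without 5 μM inhibitor unless otherwise indicated. First-order kinact (per hour) and v0 of decelerating product time courses come from iterative nonlinear least squares. kinact is the net increase over the uninhibited control, and % inhibition refers to v0.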
row,inhibition,Compound
1,23%,C/C(=N\N=C(/S)N/N=C(\S)Nc1ccc(Br)cc1)c1ccccn1
2,22%,C/C(=N\N=C(/S)N/N=C(\S)Nc1cc(Cl)c(Cl)cc1Cl)c1ccccn1
3,17%,C/N=C(\S)N/N=C(\S)N/N=C(\C)c1ccccn1
4,14%,O=C(NNC(=S)N/N=C/c1ccccn1)Nc1ccccc1Cl
5,0%,C/C(=N\NC(=O)NNC(=O)Nc1ccccc1Cl)c1ccccn1
6,41%,Cc1cccc(/C=N/N=C(\S)N/N=C(\S)Nc2ccccc2Cl)n1
7,38%,C/C(=N\N=C(/S)N/N=C(\S)Nc1ccccc1Br)c1ccccn1
8,24%,C/C(=N\N=C(/S)N/N=C(\S)Nc1ccc(I)cc1)c1ccccn1
9,45%,COc1ccc(N/C(S)=N/N=C(\S)N/N=C(\C)c2ccccn2)cc1

# Tested on: Human alphaherpesvirus 1
# Test: Inhibitory index against HSV-1 ribonucleotide reductase
# Conditions: not given
# Method in brief: (§2)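 Index per eq 1 combines kinact and percent inhibition of initial velocity from reductase reactions ±5 μM inhibitor (unless otherwise indicated). 0.99 is subtracted from the calculated ratio, so a non-inhibiting, non-inactivating compound scores zero. HSV-1 and human enzymes were assayed under their respective conditions.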
row,Inhibitory index,Compound
1,57,C/C(=N\N=C(/S)N/N=C(\S)Nc1ccc(Br)cc1)c1ccccn1
2,21,C/C(=N\N=C(/S)N/N=C(\S)Nc1cc(Cl)c(Cl)cc1Cl)c1ccccn1
3,5,C/N=C(\S)N/N=C(\S)N/N=C(\C)c1ccccn1
4,27,O=C(NNC(=S)N/N=C/c1ccccn1)Nc1ccccc1Cl
5,0,C/C(=N\NC(=O)NNC(=O)Nc1ccccc1Cl)c1ccccn1
6,27,Cc1cccc(/C=N/N=C(\S)N/N=C(\S)Nc2ccccc2Cl)n1
7,34,C/C(=N\N=C(/S)N/N=C(\S)Nc1ccccc1Br)c1ccccn1
8,29,C/C(=N\N=C(/S)N/N=C(\S)Nc1ccc(I)cc1)c1ccccn1
9,29,COc1ccc(N/C(S)=N/N=C(\S)N/N=C(\C)c2ccccn2)cc1

# Tested on: Human alphaherpesvirus 1
# Test: Inactivation of HSV-1 ribonucleotide reductase at rate constant K inact
# Conditions: not given
# Method in brief: as §1
row,kinact,Compound
1,44 h⁻¹,C/C(=N\N=C(/S)N/N=C(\S)Nc1ccc(Br)cc1)c1ccccn1
2,16 h⁻¹,C/C(=N\N=C(/S)N/N=C(\S)Nc1cc(Cl)c(Cl)cc1Cl)c1ccccn1
3,4 h⁻¹,C/N=C(\S)N/N=C(\S)N/N=C(\C)c1ccccn1
4,23 h⁻¹,O=C(NNC(=S)N/N=C/c1ccccn1)Nc1ccccc1Cl
5,0 h⁻¹,C/C(=N\NC(=O)NNC(=O)Nc1ccccc1Cl)c1ccccn1
6,16 h⁻¹,Cc1cccc(/C=N/N=C(\S)N/N=C(\S)Nc2ccccc2Cl)n1
7,21 h⁻¹,C/C(=N\N=C(/S)N/N=C(\S)Nc1ccccc1Br)c1ccccn1
8,22 h⁻¹,C/C(=N\N=C(/S)N/N=C(\S)Nc1ccc(I)cc1)c1ccccn1
9,16 h⁻¹,COc1ccc(N/C(S)=N/N=C(\S)N/N=C(\C)c2ccccn2)cc1

# Molecular target: T1, Ribonucleoside-diphosphate reductase RR1 (Homo sapiens) (UniProt P23921+Q7LG56+P31350)
# Test: Inhibition of human ribonucleotide reductase
# Type: protein-complex assay
# Design: concentration or dose not given beside the values
# Conditions: concentration not given here
# Method in brief: (§3)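 The ATP contributed about 3 μM iron, keeping inhibitors iron-complexed. Reactions ran ±5 μM inhibitor unless otherwise indicated. kinact (per hour, net over the control) and v0 came from iterative nonlinear least-squares fits of decelerating time courses.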
row,inhibition,Compound
1,29%,C/C(=N\N=C(/S)N/N=C(\S)Nc1ccc(Br)cc1)c1ccccn1
2,3%,C/C(=N\N=C(/S)N/N=C(\S)Nc1cc(Cl)c(Cl)cc1Cl)c1ccccn1
3,19%,C/N=C(\S)N/N=C(\S)N/N=C(\C)c1ccccn1
4,66%,O=C(NNC(=S)N/N=C/c1ccccn1)Nc1ccccc1Cl
5,65%,Cc1cccc(/C=N/N=C(\S)N/N=C(\S)Nc2ccccc2Cl)n1
6,14%,C/C(=N\N=C(/S)N/N=C(\S)Nc1ccccc1Br)c1ccccn1
7,5%,C/C(=N\N=C(/S)N/N=C(\S)Nc1ccc(I)cc1)c1ccccn1
8,52%,COc1ccc(N/C(S)=N/N=C(\S)N/N=C(\C)c2ccccn2)cc1

# Molecular target: T1, Ribonucleoside-diphosphate reductase RR1 (Homo sapiens)
# Test: Inhibitory index against human ribonucleotide reductase
# Type: protein-complex assay
# Conditions: not given
# Method in brief: as §2
row,Inhibitory index,Compound
1,3.2,C/C(=N\N=C(/S)N/N=C(\S)Nc1ccc(Br)cc1)c1ccccn1
2,0.03,C/C(=N\N=C(/S)N/N=C(\S)Nc1cc(Cl)c(Cl)cc1Cl)c1ccccn1
3,0.35,C/N=C(\S)N/N=C(\S)N/N=C(\C)c1ccccn1
4,1.9,O=C(NNC(=S)N/N=C/c1ccccn1)Nc1ccccc1Cl
5,1.8,Cc1cccc(/C=N/N=C(\S)N/N=C(\S)Nc2ccccc2Cl)n1
6,0.16,C/C(=N\N=C(/S)N/N=C(\S)Nc1ccccc1Br)c1ccccn1
7,0.05,C/C(=N\N=C(/S)N/N=C(\S)Nc1ccc(I)cc1)c1ccccn1
8,1.1,COc1ccc(N/C(S)=N/N=C(\S)N/N=C(\C)c2ccccn2)cc1

# Molecular target: T1, Ribonucleoside-diphosphate reductase RR1 (Homo sapiens)
# Test: Inactivation of human ribonucleotide reductase at rate constant K inact
# Type: protein-complex assay
# Conditions: not given
# Method in brief: as §3
row,kinact,Compound
1,2 h⁻¹,C/C(=N\N=C(/S)N/N=C(\S)Nc1ccc(Br)cc1)c1ccccn1
2,0 h⁻¹,C/C(=N\N=C(/S)N/N=C(\S)Nc1cc(Cl)c(Cl)cc1Cl)c1ccccn1
3,0.1 h⁻¹,C/N=C(\S)N/N=C(\S)N/N=C(\C)c1ccccn1
4,0 h⁻¹,O=C(NNC(=S)N/N=C/c1ccccn1)Nc1ccccc1Cl
5,0 h⁻¹,Cc1cccc(/C=N/N=C(\S)N/N=C(\S)Nc2ccccc2Cl)n1
6,0 h⁻¹,C/C(=N\N=C(/S)N/N=C(\S)Nc1ccccc1Br)c1ccccn1
7,0 h⁻¹,C/C(=N\N=C(/S)N/N=C(\S)Nc1ccc(I)cc1)c1ccccn1
8,0 h⁻¹,COc1ccc(N/C(S)=N/N=C(\S)N/N=C(\C)c2ccccn2)cc1

# Molecular target: T1, Ribonucleoside-diphosphate reductase RR1 (Homo sapiens)
# Test: Apparent enzyme activity measured as the ratio of HSV-1 and human enzyme inhibition induces
# Type: functional
# Conditions: Human alphaherpesvirus 1
# Method in brief: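 Apparent selectivity is the ratio of HSV-1 to human inhibition indices, each from eq 1 at 5 μM inhibitor or at the indicated concentration for each enzyme.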
row,Apparent selectivity (HSV-1/human inhibition index ratio),Compound
1,18,C/C(=N\N=C(/S)N/N=C(\S)Nc1ccc(Br)cc1)c1ccccn1
2,680,C/C(=N\N=C(/S)N/N=C(\S)Nc1cc(Cl)c(Cl)cc1Cl)c1ccccn1
3,14,C/N=C(\S)N/N=C(\S)N/N=C(\C)c1ccccn1
4,14,O=C(NNC(=S)N/N=C/c1ccccn1)Nc1ccccc1Cl
5,15,Cc1cccc(/C=N/N=C(\S)N/N=C(\S)Nc2ccccc2Cl)n1
6,210,C/C(=N\N=C(/S)N/N=C(\S)Nc1ccccc1Br)c1ccccn1
7,560,C/C(=N\N=C(/S)N/N=C(\S)Nc1ccc(I)cc1)c1ccccn1
8,28,COc1ccc(N/C(S)=N/N=C(\S)N/N=C(\C)c2ccccn2)cc1
